From ChEMBL document CHEMBL1156224, “Design, synthesis, and antibiofilm activity of 2-arylimino-3-aryl-thiazolidine-4-ones” (2010)
Values after ≈ are worked out from the molar mass of the structure shown.

Legend:
Format in all cases: functional
[1] = test system: Staphylococcus epidermidis; experiment: Antibacterial activity against Staphylococcus epidermidis RP62A by broth microdilution method
Procedure, shortened: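 MIC against S. epidermidis RP62A by CLSI broth microdilution run in tubes (tube-dilution).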

[2] = test system: Staphylococcus epidermidis; experiment: Antibacterial activity against Staphylococcus epidermidis RP62A assessed as colony number after 24 hrs microdilution agar plate method
Procedure, shortened: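 MBC: 100 μl from each tube without visible growth in the MIC assay subcultured onto compound-free Mueller-Hinton agar, 37 °C for 24 h. Endpoint is the lowest concentration giving subcultures with no more than five colonies per plate.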

[3] = test system: Staphylococcus epidermidis; experiment: Antibacterial activity against Staphylococcus epidermidis RP62A 6 hrs biofilm after 16 hrs by microtiter plate method
Procedure, shortened: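 S. epidermidis RP62A overnight culture diluted 1:10 in TSB (OD600 0.6–0.8), then 1:200 in MH; inoculated into 96-well polystyrene wells, 37 °C for 6 h to form young biofilm. Wells washed four times with sterile PBS, fresh TSB with compound at various concentrations added, further 37 °C for 16 h.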

Compound: Cc1ccccc1/N=C1\S/C(=C\c2ccc(O)cc2)C(=O)N1c1ccccc1C
- MIC [1]: > 200 µM
- MBC [2]: > 200 µM
- Activity [3]: >200 µM

Compound: CCc1ccccc1/N=C1\S/C(=C\c2ccc(OCC(=O)O)c(OC)c2)C(=O)N1c1ccccc1CC
- MIC [1]: 50 µM (≈ 25.8 µg/mL)
- MBC [2]: 100 µM
- Activity [3]: 100 µM

Compound: COc1cc(/C=C2\S/C(=N\c3ccccc3C)N(c3ccccc3C)C2=O)ccc1O
- MIC [1]: > 200 µM
- MBC [2]: > 200 µM
- Activity [3]: >200 µM

Compound: Cc1ccccc1/N=C1\S/C(=C\c2ccc(-c3cccc(C(=O)O)c3)o2)C(=O)N1c1ccccc1C
- MIC [1]: 12.5 µM (≈ 6.18 µg/mL)
- MBC [2]: 25 µM
- Activity [3]: 25 µM

Compound: COc1cc(/C=C2\S/C(=N\c3ccccc3C)N(c3ccccc3C)C2=O)ccc1OCC(=O)O
- MIC [1]: > 200 µM
- MBC [2]: > 200 µM
- Activity [3]: >200 µM

Compound: CCc1ccccc1/N=C1\S/C(=C\c2ccc(OCC(=O)O)cc2)C(=O)N1c1ccccc1CC
- MIC [1]: 50 µM (≈ 24.3 µg/mL)
- MBC [2]: 100 µM
- Activity [3]: 100 µM

Compound: CCc1ccccc1/N=C1\S/C(=C\c2cccc(OCC(=O)O)c2)C(=O)N1c1ccccc1CC
- MIC [1]: 50 µM (≈ 24.3 µg/mL)
- MBC [2]: 100 µM
- Activity [3]: 100 µM

Compound: CCc1ccccc1/N=C1\S/C(=C\c2ccc(O)cc2)C(=O)N1c1ccccc1CC
- MIC [1]: > 200 µM
- MBC [2]: > 200 µM
- Activity [3]: >200 µM

Compound: CCc1ccccc1/N=C1\S/C(=C\c2cccc(O)c2)C(=O)N1c1ccccc1CC
- MIC [1]: > 200 µM
- MBC [2]: > 200 µM
- Activity [3]: >200 µM

Compound: COC(=O)COc1ccc(/C=C2\S/C(=N\c3ccccc3)N(c3ccccc3)C2=O)cc1OC
- MIC [1]: > 200 µM
- MBC [2]: > 200 µM
- Activity [3]: >200 µM

Compound: COC(=O)c1cccc(-c2ccc(/C=C3\S/C(=N\c4ccc(C)cc4)N(c4ccc(C)cc4)C3=O)o2)c1
- MIC [1]: > 200 µM
- MBC [2]: > 200 µM
- Activity [3]: >200 µM

Compound: COC(=O)c1cccc(-c2ccc(/C=C3\S/C(=N\c4ccccc4C)N(c4ccccc4C)C3=O)o2)c1
- MIC [1]: > 200 µM
- MBC [2]: > 200 µM
- Activity [3]: >200 µM

Compound: CCc1ccccc1/N=C1\S/C(=C\c2cccc(OCC(=O)OC)c2)C(=O)N1c1ccccc1CC
- MIC [1]: > 200 µM
- MBC [2]: > 200 µM
- Activity [3]: >200 µM

Compound: CCc1ccccc1/N=C1\S/C(=C\c2ccc(-c3cccc(C(=O)OC)c3)o2)C(=O)N1c1ccccc1CC
- MIC [1]: > 200 µM
- MBC [2]: > 200 µM
- Activity [3]: >200 µM

Compound: CCc1ccccc1/N=C1\S/C(=C\c2ccc(-c3cccc(C(=O)O)c3)o2)C(=O)N1c1ccccc1CC
- MIC [1]: 12.5 µM (≈ 6.53 µg/mL)
- MBC [2]: 25 µM
- Activity [3]: 25 µM

Compound: Cc1ccc(/N=C2\S/C(=C\c3ccc(-c4cccc(C(=O)O)c4)o3)C(=O)N2c2ccc(C)cc2)cc1
- MIC [1]: 6.25 µM (≈ 3.09 µg/mL)
- MBC [2]: 25 µM
- Activity [3]: 12.5 µM

Compound: COc1cc(/C=C2\S/C(=N\c3ccccc3)N(c3ccccc3)C2=O)ccc1O
- MIC [1]: > 200 µM
- MBC [2]: > 200 µM
- Activity [3]: >200 µM

Compound: COc1ccc(/N=C2\S/C(=C\c3ccc(-c4cccc(C(=O)O)c4)o3)C(=O)N2c2ccc(OC)cc2)cc1
- MIC [1]: 6.25 µM (≈ 3.29 µg/mL)
- MBC [2]: 25 µM
- Activity [3]: 6.25 µM

Compound: COC(=O)c1cccc(-c2ccc(/C=C3\S/C(=N\c4ccc(OC)cc4)N(c4ccc(OC)cc4)C3=O)o2)c1
- MIC [1]: > 200 µM
- MBC [2]: > 200 µM
- Activity [3]: >200 µM

Compound: COc1cc(/C=C2\S/C(=N\c3ccccc3)N(c3ccccc3)C2=O)ccc1OCC(=O)O
- MIC [1]: > 200 µM
- MBC [2]: > 200 µM
- Activity [3]: >200 µM

Compound: Cc1ccccc1/N=C1\S/C(=C\c2ccc(OCC(=O)O)cc2)C(=O)N1c1ccccc1C
- MIC [1]: > 200 µM
- MBC [2]: > 200 µM
- Activity [3]: >200 µM

Compound: COC(=O)COc1ccc(/C=C2\S/C(=N\c3ccccc3C)N(c3ccccc3C)C2=O)cc1
- MIC [1]: > 200 µM
- MBC [2]: > 200 µM
- Activity [3]: >200 µM

Compound: COC(=O)COc1ccc(/C=C2\S/C(=N\c3ccccc3C)N(c3ccccc3C)C2=O)cc1OC
- MIC [1]: > 200 µM
- MBC [2]: > 200 µM
- Activity [3]: >200 µM

Compound: CCc1ccccc1/N=C1\S/C(=C\c2ccc(OCC(=O)OC)cc2)C(=O)N1c1ccccc1CC
- MIC [1]: > 200 µM
- MBC [2]: > 200 µM
- Activity [3]: >200 µM

Compound: CN(C)c1ccc(/C=C2\S/C(=N\c3ccccc3)N(c3ccccc3)C2=O)cc1
- MIC [1]: > 200 µM
- MBC [2]: > 200 µM
- Activity [3]: >200 µM
